Here are results for 20 compounds from ChEMBL document CHEMBL1156837, “Synthesis and the biological evaluation of arylnaphthalene lignans as anti-hepatitis B virus agents” (Bioorg Med Chem, 2010).

The test system of data set [1] is Hepatitis B virus. Nature of the data set: Antiviral activity against Hepatitis B virus in human HepA2 cells assessed as reduction of HBsAg secretion after 48 hrs by enzyme immunoassay. It is filed as functional, organism-based. Summed up: (§1)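 HepA2 cells (HepG2 carrying tandem-repeat full-length HBV DNA) seeded at 8 × 10⁴ cells/well in DMEM with 10% fetal calf serum, attached overnight, washed twice with PBS pH 7.0, then exposed to various concentrations in serum-free DMEM for 48 h. Secreted HBsAg and HBeAg in medium measured by enzyme immunoassay; EC50 as concentration giving 50% of untreated level; mean ± SD, n = 3.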

The nature of data set [2]: Cytotoxicity against human HepA2 cells after 48 hrs by MTT assay. It is filed as cell-based. In short, it runs like this: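 HepA2 cells seeded in 96-well plates in DMEM and treated with various concentrations of compound for 2 days; cell number measured by MTT; CC50 taken as concentration giving cell growth at 50% of untreated cells.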
The test system of data set [3] is Hepatitis B virus. The experiment in a line: Antiviral activity against Hepatitis B virus ayw in human 1.3ES2 cells stably transfected with 1.3 fold wild type HBV ayw strain genome cells assessed as reduction of viral DNA level after 6 days by RT-PCR. It is filed as functional, organism-based.
The test system of data set [4] is Hepatitis B virus. Nature of the data set: Antiviral activity against Hepatitis B virus ayw in human M33 cells containing Lamivudine resistant HBV genome with DNA polymerase L515M/M539V mutation genome cells assessed as reduction of viral DNA level after 6 days by RT-PCR. It is filed as functional, organism-based. In short, it runs like this: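 M33 cells (HepG2 carrying HBV with the L515M/M539V polymerase double mutation) were maintained in DMEM with 10% FCS at 37 °C under 5% CO₂. Cells were seeded at 5 × 10⁶ per 100 mm dish and treated with graded drug concentrations in serum-free DMEM. Viral DNA was extracted from the medium and quantified by real-time PCR against an HBV plasmid standard curve (10³–10⁷ copies), reported as mean, SD, n = 3.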

For data set [5], the system named is Hepatitis B virus. The experiment in a line: Antiviral activity against Hepatitis B virus in human HepA2 cells assessed as reduction of HBsAg secretion after 48 hrs by ELISA. It is filed as functional, organism-based. To be noted: HepA2, 48 h. In short, it runs like this: as §1
In data set [6] the test system is Hepatitis B virus. The experiment in a line: Antiviral activity against Hepatitis B virus in human HepA2 cells assessed as reduction of HBeAg secretion after 48 hrs by ELISA. It is filed as functional, organism-based. Conditions: HepA2, 48 h. Summed up: as §1
A short description of data set [7]: Cytotoxicity against human HepA2 cells assessed as effect on cell proliferation after 48 hrs by WST1 dye reduction assay. It is filed as cell-based. Conditions: hepa2, 48 h. Summed up: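 HepA2 cells treated alongside the antigen assay in serum-free DMEM for 48 h after PBS wash; WST-1 added for 0.5 h and formazan formation used to estimate viable cells per well; mean ± SD, n = 3.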

Data set [8] has as its system Hepatitis B virus. The experiment in a line: Antiviral activity against Hepatitis B virus ayw in human 1.3ES2 cells stably transfected with 1.3 fold wild type HBV ayw strain genome cells assessed as reduction of HbeAg mRNA level after 2 days by Northern blot. It is filed as functional, organism-based. In short, it runs like this: (§2)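 1.3ES2 cells (HepG2 with 1.3 copies of HBV genome integrated) grown in DMEM with 10% fetal calf serum to confluence in 100 mm dishes, then switched to serum-free DMEM with compound (0, 1.5, 3.0, 9.0 µM) for 48 h. Total RNA Northern-hybridized with HBV DNA probe; 3.5-kb and 2.4/2.1-kb transcripts read, GAPDH mRNA as internal marker; representative of three independent experiments.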

Data set [9] concerns Hepatitis B virus. Nature of the data set: Antiviral activity against Hepatitis B virus ayw in human 1.3ES2 cells stably transfected with 1.3 fold wild type HBV ayw strain genome cells assessed as reduction of large HbsAg mRNA level after 2 days by Northern blot. It is filed as functional, organism-based. In short, it runs like this: as §2
Data set [10] has as its system Hepatitis B virus. The experiment in a line: Antiviral activity against Hepatitis B virus ayw in human 1.3ES2 cells stably transfected with 1.3 fold wild type HBV ayw strain genome cells assessed as reduction of viral core protein level after 2 days by Western blot. It is filed as functional, organism-based. In short, it runs like this:
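1.3ES2 cells in 100 mm dishes treated with compound (0, 1.5, 3.0, 9.0 µM) in serum-free DMEM for 48 h; total cell lysates resolved by SDS-PAGE and immunoblotted with mouse anti-HBV core antibody.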

In data set [11] the test system is Hepatitis B virus. Nature of the data set: Suppression of large viral surface antigen promoter activity of Hepatitis B virus in human HepA2 cells at 3 uM by luciferase reporter gene assay. It is filed as functional, organism-based. In short, it runs like this:
(§3)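 HepA2 cells transfected by lipofectamine 2000 with HBV S1P, S2P, core, X or enhancer I/X promoter–luciferase constructs plus β-gal vector, then held in serum-free DMEM with compound (0.9 or 3.0 µM) for 48 h. Lysate luciferase normalized to protein (Bradford) and β-gal, untreated set to one; mean ± SEM, at least three independent experiments.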

Data set [12] relates to Hepatitis B virus. The experiment in a line: Suppression of major viral surface promoter activity of Hepatitis B virus in human HepA2 cells at 3 uM by luciferase reporter gene assay. It is filed as functional, organism-based. Summed up: as §3
The test system of data set [13] is Hepatitis B virus. Nature of the data set: Suppression of viral core protein promoter activity of Hepatitis B virus in human HepA2 cells at 3 uM by luciferase reporter gene assay. It is filed as functional, organism-based. Summed up: as §3
In data set [14] the test system is Hepatitis B virus. The experiment in a line: Suppression of enhancer 1 promoter activity of Hepatitis B virus in human HepA2 cells at 3 uM by luciferase reporter gene assay. It is filed as functional, organism-based. In short, it runs like this:
as §3

Data set [15] has as its system Hepatitis B virus. The experiment in a line: Suppression of viral X protein promoter activity of Hepatitis B virus in human HepA2 cells at 3 uM by luciferase reporter gene assay. It is filed as functional, organism-based. Summed up: as §3
The mark [16] stands for this setting: Hepatitis B virus, HepA2, 48 h, read-out: EC50.

Calls of active or inactive are those of the source. The calls are words filed in the database; no cut-off is given here. Bounds are passed on as bounds.

For `OCc1cc2ccc3c(c2c(-c2ccc4c(c2)OCO4)c1CO)OCO3`, the EC50 in the data set on Hepatitis B virus [1] (setting [16]) is 1.41 µM. In [2], this compound showed a CC50 at 48 h of over 12.5 µM.
Take `O=C(O)c1cc2ccc3c(c2c(-c2ccc4c(c2)OCO4)c1CO)OCO3`: the EC50 in the data set on Hepatitis B virus [1] (setting [16]) was determined as 0.89 µM. The half-maximal cytotoxic concentration (CC50) at 48 h in [2] is over 12.5 µM.
The like results for `CC(=O)OCc1cc2ccc3c(c2c(-c2ccc4c(c2)OCO4)c1C=O)OCO3` were, in that order, over 12.5 µM and 4.69 µM.
For the compound `COc1ccc(-c2c3c(cc4ccc5c(c24)OCO5)C(=O)OC3=O)cc1OCc1ccccc1`, in the data set on Hepatitis B virus [1] (setting [16]), the concentration giving a half-maximal response (EC50) is over 12.5 µM. The CC50 at 48 h in [2] was over 12.5 µM.
For the compound `Nc1ccn([C@@H]2CS[C@H](CO)O2)c(=O)n1`, in the data set with Hepatitis B virus [3], the inhibition entry was “Active”. The inhibition result in the data set on Hepatitis B virus [4] is “inactive”.
As for `COC(=O)c1c(C(=O)O)c(OC)c2ccc3c(c2c1-c1ccc2c(c1)OCO2)OCO3`, the 50% effective concentration (EC50) in the data set on Hepatitis B virus [1] (setting [16]) is over 12.5 µM. For the same compound, the CC50 at 48 h in [2] was 7.87 µM.
On to `COc1cc(-c2c3c(cc4ccc5c(c24)OCO5)C(=O)OC3)ccc1O`, for which the EC50 in the data set with Hepatitis B virus [1] (setting [16]) is 1.89 µM. In data set [2], this compound registered a cytotoxic concentration (CC50) at 48 h of over 12.5 µM.
Taken in the same sequence, the figures for `COc1ccc(-c2c3c(cc4ccc5c(c24)OCO5)COC3=O)cc1OCc1ccccc1` were over 12.5 µM and over 12.5 µM.
As to `O=C1OCc2c1cc1ccc3c(c1c2-c1ccc(O)c(O)c1)OCO3`, in the data set with Hepatitis B virus [1] (setting [16]), the EC50 was 3.06 µM. Moreover, the 50% cytotoxic concentration (CC50) at 48 h in data set [2] was 7.01 µM.
In the case of `O=C1OC(=O)c2c1cc1ccc3c(c1c2-c1ccc(OC(F)(F)F)cc1)OCO3`, the concentration giving a half-maximal response (EC50) entry in the data set with Hepatitis B virus [1] (hepa2) is reported as “Not Active”.
Consider `CC(=O)OCc1cc2ccc3c(c2c(-c2ccc4c(c2)OCO4)c1CO)OCO3`, for which, in the data set with Hepatitis B virus [1] (setting [16]), the EC50 is 0.42 µM. Moreover, in data set [2], the 50% cytotoxic concentration (CC50) at 48 h was over 12.5 µM.
Taken in the same sequence, the figures for `COc1cc(-c2c3c(cc4ccc5c(c24)OCO5)C(=O)OC3)ccc1OCc1ccccc1` were over 12.5 µM and over 12.5 µM.
For `COc1cc(-c2c3c(cc4ccc5c(c24)OCO5)COC3=O)ccc1OCc1ccccc1`, in the data set with Hepatitis B virus [1] (hepa2), the EC50 result was “Not Active”.
As to `O=C1OCc2c1cc1ccc3c(c1c2-c1ccc2c(c1)OCO2)OCO3` [HELIOXANTHIN], in the data set with Hepatitis B virus [1] (setting [16]), the EC50 was 0.16 µM. Also, half-maximal cytotoxicity in data set [2] (CC50 at 48 h) was put at 11.3 µM.
In the case of `O=C1c2cc3ccc4c(c3c(-c3ccc5c(c3)OCO5)c2C(=O)N1CCO)OCO4`, the EC50 in the data set with Hepatitis B virus [1] (setting [16]) is over 12.5 µM. In [2], this compound had a CC50 at 48 h of over 12.5 µM.
For the compound `COC(=O)c1c(C(=O)OC)c(-c2ccc3c(c2)OCO3)c2c3c(ccc2c1OC)OCO3`, in the data set on Hepatitis B virus [1] (setting [16]), the EC50 is over 12.5 µM. In data set [2], this compound showed a CC50 at 48 h of 8.93 µM.
For the compound `COc1ccc(-c2c3c(cc4ccc5c(c24)OCO5)C(=O)OC3)cc1O`, the EC50 in the data set with Hepatitis B virus [5] was 0.06 µM; with Hepatitis B virus [6] it was 0.14 µM; with Hepatitis B virus [1] (setting [16]), 0.14 µM. Besides, the Activity result in [7] is reported as “Non-toxic”. Further, the inhibition entry in the data set on Hepatitis B virus [3], in the data set with Hepatitis B virus [4], in the data set on Hepatitis B virus [8], with Hepatitis B virus [9] and in the data set with Hepatitis B virus [10] was “Dose-dependent effect” in each case. Moreover, the inhibition entry in the data set on Hepatitis B virus [11], in the data set on Hepatitis B virus [12], with Hepatitis B virus [13] and with Hepatitis B virus [14] was “Active” in each case. In the data set on Hepatitis B virus [15], the inhibition result was “inactive”. This compound also came in with a CC50 at 48 h in data set [2] of 10.1 µM.
For the compound `O=C1OC(=O)c2c1cc1ccc3c(c1c2-c1ccc(OCc2ccccc2)c(OCc2ccccc2)c1)OCO3`, the EC50 with Hepatitis B virus [1] (setting [16]) is over 12.5 µM. Moreover, the half-maximal cytotoxic concentration (CC50) at 48 h in data set [2] is over 12.5 µM.
With `COc1cc(-c2c3c(cc4ccc5c(c24)OCO5)C(=O)OC3=O)ccc1OCc1ccccc1`, the EC50 in the data set with Hepatitis B virus [1] (setting [16]) was over 12.5 µM. This compound also gave a cytotoxic concentration (CC50) at 48 h in data set [2] of 11.7 µM.
For the compound `COc1ccc(-c2c3c(cc4ccc5c(c24)OCO5)C(=O)OC3)cc1OCc1ccccc1`, in the data set with Hepatitis B virus [1] (setting [16]), the EC50 was over 12.5 µM. In data set [2], the 50% cytotoxic concentration (CC50) at 48 h is over 12.5 µM.
